In ChEMBL document CHEMBL1212776, “Novel ambler class A carbapenem-hydrolyzing beta-lactamase from a Pseudomonas fluorescens isolate from the Seine River, Paris, France” (Antimicrob Agents Chemother, 2010):
Converted amounts (≈) assume the structure as drawn.

B1: Beta-lactamase (Pseudomonas fluorescens), D2WFL1 (protein)
chain: MARPSKLALSFSLLLPFLPFTSFAETWPQGDIARQKIVKLEKDFGGRIGVSAIDTGANRTFDFRADERFPLCSSFKGFLAGAVLSHSQQQEGLLEKRIDYKNRVMEPHSPISAQHSSTGMTVAQLAAAALQYSDNGATNLLLENVLGGPAGMTTFMRTLGDTTFRLDRWELELNSAIPGDDRDTSTPHAIARSLQKIALGEALQTAPRQQLVDWLIGNTTGGARIRAGVPVEWVVGDKTGTCGVYGTANDYAVIWPKTSAPIVLAIYTAKPNKEDKHSDAVIAEVTRAVLESFE

Legend:
Pseudomonas fluorescens [1] = experiment: Antimicrobial activity against Pseudomonas fluorescens isolate PF-1 expressing beta-lactamase BIC-1 by Etest; assay type: functional
How it was run: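 MIC for isolate PF-1 by Etest, interpreted per CLSI recommendations. Cultures grown in Trypticase soy broth, 37°C, 18 h.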

Escherichia coli [2] = experiment: Antimicrobial activity against Escherichia coli DH10B harbouring recombinant plasmid pSau1 expressing beta-lactamase BIC-1 from Pseudomonas fluorescens PF-1 by Etest; assay type: functional
Escherichia coli [3] = experiment: Antimicrobial activity against Escherichia coli DH10B by Etest; assay type: functional
How it was run: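 MIC by Etest, interpreted per CLSI recommendations. Reference strain E. coli DH10B without recombinant plasmid; cultures grown in Trypticase soy broth at 37°C for 18 h.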

Pseudomonas fluorescens [4] = experiment: Activity at Pseudomonas fluorescens PF-1 beta-lactamase BIC-1 expressed in Escherichia coli DH10B carrying pSau1
Pseudomonas fluorescens [5] = experiment: Antimicrobial activity against Pseudomonas fluorescens isolate PF-1 expressing beta-lactamase BIC-1 by Etest in presence of 4 ug/ml of clavulanic acid; assay type: functional
How it was run: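 MIC for isolate PF-1 by Etest, with clavulanic acid held at a fixed 4 μg/ml and the β-lactam varied. Interpreted per CLSI recommendations.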

Escherichia coli [6] = experiment: Antimicrobial activity against Escherichia coli DH10B harbouring recombinant plasmid pSau1 expressing beta-lactamase BIC-1 from Pseudomonas fluorescens PF-1 by Etest in presence of 4 ug/ml of clavulanic acid; assay type: functional
Escherichia coli [7] = experiment: Antimicrobial activity against Escherichia coli DH10B by Etest in presence of 4 ug/ml of clavulanic acid; assay type: functional
How it was run: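 Etest MIC with clavulanic acid held at a fixed 4 μg/ml alongside the β-lactam, read per CLSI recommendations. Strain E. coli DH10B; cultures grown in TS broth at 37°C for 18 h.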

[8] = Inhibition of Pseudomonas fluorescens PF-1 beta-lactamase BIC-1 expressed in Escherichia coli DH10B carrying pSau1
How it was run: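 BIC-1 purified from E. coli DH10B(pSau1) lysate by S-Sepharose flowthrough, then Q-Sepharose with a 0–500 mM NaCl gradient. Enzyme preincubated with varied inhibitor (clavulanate, tazobactam or sulbactam) for 3 min at 30°C. Then 100 μM benzylpenicillin added. IC50 is the inhibitor concentration halving the hydrolysis rate.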

[9] = target: Carbapenem-hydrolyzing beta-lactamase KPC (Klebsiella pneumoniae, UniProt Q9F663); experiment: Inhibition of carbapenem-resistant Klebsiella pneumoniae carbepenem-hydrolyzing beta-lactamase KPC-1
[10] = substrate: CC(=O)OCC1=C(C(=O)O)N2C(=O)[C@@H](NC(=O)Cc3cccs3)[C@H]2SC1; experiment: (§1) Ratio of Kcat to Km of Pseudomonas fluorescens PF-1 beta-lactamase BIC-1 expressed in Escherichia coli DH10B using nitrocefin hydrolysis
How it was run: (§2)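 Cells from overnight 37°C TS broth culture with amoxicillin and kanamycin were sonicated. Enzyme purified by S-Sepharose (malonate pH 6.1), then Q-Sepharose (bis-Tris pH 7.2, 0–500 mM NaCl gradient), and dialyzed into 50 mM sodium phosphate pH 7. kcat and Km measured on the purified enzyme. Values are means of three independent experiments; SD within 10%.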

[11] = substrate: CC1(C)S[C@@H]2[C@H](NC(=O)Cc3ccccc3)C(=O)N2[C@H]1C(=O)O; experiment: as §1; how it was run: as §2
[12] = substrate: CC1(C)S[C@@H]2[C@H](NC(=O)[C@H](C(=O)O)c3ccsc3)C(=O)N2[C@H]1C(=O)O; experiment: as §1; how it was run: as §2
[13] = substrate: CC1(C)S[C@@H]2[C@H](NC(=O)[C@H](N)c3ccccc3)C(=O)N2[C@H]1C(=O)O; experiment: as §1; how it was run: as §2
[14] = substrate: CCN1CCN(C(=O)N[C@@H](C(=O)N[C@@H]2C(=O)N3[C@@H]2SC(C)(C)[C@@H]3C(=O)O)c2ccccc2)C(=O)C1=O; experiment: as §1; how it was run: as §2
[15] = substrate: CO/N=C(\C(=O)N[C@@H]1C(=O)N2C(C(=O)O)=C(COC(C)=O)CS[C@H]12)c1csc(N)n1; experiment: as §1; how it was run: as §2
[16] = substrate: CO/N=C(\C(=O)N[C@@H]1C(=O)N2C(C(=O)O)=C(COC(N)=O)CS[C@H]12)c1ccco1; experiment: as §1; how it was run: as §2
[17] = substrate: CO[C@@]1(NC(=O)C(C(=O)O)c2ccc(O)cc2)C(=O)N2C(C(=O)O)=C(CSc3nnnn3C)CO[C@@H]21; experiment: as §1; how it was run: as §2
[18] = substrate: CO[C@@]1(NC(=O)Cc2cccs2)C(=O)N2C(C(=O)O)=C(COC(N)=O)CS[C@@H]21; experiment: as §1; how it was run: as §2
[19] = substrate: C[C@@H](O)[C@H]1C(=O)N2C(C(=O)O)=C(SCCNC=N)C[C@H]12; experiment: as §1; how it was run: as §2
[20] = substrate: C[C@@H](O)[C@H]1C(=O)N2C(C(=O)O)=C(S[C@@H]3CN[C@H](C(=O)N(C)C)C3)[C@H](C)[C@H]12; experiment: as §1; how it was run: as §2
[21] = substrate: C[C@@H](O)[C@H]1C(=O)N2C(C(=O)O)=C(S[C@@H]3CN[C@H](C(=O)Nc4cccc(C(=O)O)c4)C3)[C@H](C)[C@H]12; experiment: as §1; how it was run: as §2
[22] = substrate: C[C@H]1[C@H](NC(=O)/C(=N\OC(C)(C)C(=O)O)c2csc(N)n2)C(=O)N1S(=O)(=O)O; experiment: as §1; how it was run: as §2
[23] = substrate: Cc1onc(-c2ccccc2)c1C(=O)N[C@@H]1C(=O)N2[C@@H]1SC(C)(C)[C@@H]2C(=O)O; experiment: as §1; how it was run: as §2
[24] = substrate: O=C(Cc1cccs1)N[C@@H]1C(=O)N2C(C(=O)[O-])=C(C[n+]3ccccc3)CS[C@H]12; experiment: as §1; how it was run: as §2

Carbapenem-hydrolyzing beta-lactamase KPC, sequence (Q9F663 whole entry): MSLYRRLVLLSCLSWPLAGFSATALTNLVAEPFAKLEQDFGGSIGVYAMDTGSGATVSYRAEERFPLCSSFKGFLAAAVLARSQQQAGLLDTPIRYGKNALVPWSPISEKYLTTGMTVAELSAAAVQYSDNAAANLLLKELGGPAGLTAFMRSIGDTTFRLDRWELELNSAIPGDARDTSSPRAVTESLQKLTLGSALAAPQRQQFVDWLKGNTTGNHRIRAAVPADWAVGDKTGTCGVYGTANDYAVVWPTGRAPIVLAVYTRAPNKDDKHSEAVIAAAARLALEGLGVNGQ

Molecule | MIC (Pseudomonas fluorescens [1]) [µg/mL] | MIC (Escherichia coli [2]) [µg/mL] | MIC (Escherichia coli [3]) [µg/mL] | Km (Pseudomonas fluorescens [4]) [µM] | kcat (Pseudomonas fluorescens [4]) [s⁻¹] | also measured
C[C@@H](O)[C@H]1C(=O)N2C(C(=O)O)=C(S[C@@H]3CN[C@H](C(=O)Nc4cccc(C(=O)O)c4)C3)[C@H](C)[C@H]12 | > 16 | 0.25 | 0.12 (≈ 0.252 µM) | 10 | 2 | –
CO/N=C(\C(=O)N[C@@H]1C(=O)N2C(C(=O)[O-])=C(C[N+]3(C)CCCC3)CS[C@H]12)c1csc(N)n1 | > 16 | 0.12 | – | – | – | –
CC1(C)S[C@@H]2[C@H](NC(=O)Cc3ccccc3)C(=O)N2[C@H]1C(=O)O | – | – | – | 48 | 31 | –
CC1(C)S[C@@H]2[C@H](NC(=O)[C@H](N)c3ccccc3)C(=O)N2[C@H]1C(=O)O | – | – | – | 1150 | 185 | –
Cc1onc(-c2ccccc2)c1C(=O)N[C@@H]1C(=O)N2[C@@H]1SC(C)(C)[C@@H]2C(=O)O | – | – | – | 110 | 15 | –
O=C(Cc1cccs1)N[C@@H]1C(=O)N2C(C(=O)[O-])=C(C[n+]3ccccc3)CS[C@H]12 | – | – | – | 770 | 170 | –
CC1(C)S[C@@H]2[C@H](NC(=O)[C@H](N)c3ccc(O)cc3)C(=O)N2[C@H]1C(=O)O [AMOXICILLIN] | > 256 | > 256 | 4 (≈ 10.9 µM) | – | – | MIC (Pseudomonas fluorescens [5]): > 256 µg/mL; MIC (Escherichia coli [6]): 16 µg/mL; MIC (Escherichia coli [7]): 4 µg/mL
C[C@H]1[C@H](NC(=O)/C(=N\OC(C)(C)C(=O)O)c2csc(N)n2)C(=O)N1S(=O)(=O)O [AZTREONAM] | > 256 | 16 | – | > 1000 | 35 | –
CO/N=C(\C(=O)N[C@@H]1C(=O)N2C(C(=O)O)=C(COC(C)=O)CS[C@H]12)c1csc(N)n1 [CEFOTAXIME] | > 32 | 0.5 | 0.12 (≈ 0.263 µM) | 2200 | 20 | –
CO[C@@]1(NC(=O)Cc2cccs2)C(=O)N2C(C(=O)O)=C(COC(N)=O)CS[C@@H]21 [CEFOXITIN] | > 256 | 4 | 1 (≈ 2.34 µM) | 825 | 1 | –
CC(C)(O/N=C(\C(=O)N[C@@H]1C(=O)N2C(C(=O)[O-])=C(C[n+]3ccccc3)CS[C@H]12)c1csc(N)n1)C(=O)O [CEFTAZIDIME] | 2 (≈ 3.66 µM) | 0.5 | 0.5 (≈ 0.915 µM) | – | – | –
CO/N=C(\C(=O)N[C@@H]1C(=O)N2C(C(=O)O)=C(COC(N)=O)CS[C@H]12)c1ccco1 [CEFUROXIME] | > 256 | 16 | 0.5 (≈ 1.18 µM) | > 1000 | 9 | –
CC(=O)OCC1=C(C(=O)O)N2C(=O)[C@@H](NC(=O)Cc3cccs3)[C@H]2SC1 [CEPHALOTHIN] | > 256 | 128 | 2 (≈ 5.04 µM) | 550 | 250 | –
O=C(O)[C@H]1/C(=C/CO)O[C@@H]2CC(=O)N21 [CLAVULANIC ACID] | – | – | – | – | – | IC50 [8]: 30 µM; IC50 [9]: 10.5 µM
C[C@@H](O)[C@H]1C(=O)N2C(C(=O)O)=C(SCCNC=N)C[C@H]12 [IMIPENEM ANHYDROUS] | > 16 | – | – | 300 | 50 | MIC (Pseudomonas fluorescens [5]): > 16 µg/mL; MIC (Escherichia coli [7]): 0.12 µg/mL
C[C@@H](O)[C@H]1C(=O)N2C(C(=O)O)=C(S[C@@H]3CN[C@H](C(=O)N(C)C)C3)[C@H](C)[C@H]12 [MEROPENEM] | > 16 | 0.25 | 0.12 (≈ 0.313 µM) | 12 | 1 | –
CO[C@@]1(NC(=O)C(C(=O)O)c2ccc(O)cc2)C(=O)N2C(C(=O)O)=C(CSc3nnnn3C)CO[C@@H]21 (some centres undefined) [MOXALACTAM] | > 256 | 0.12 | 0.12 (≈ 0.231 µM) | 1700 | 3 | –
CCN1CCN(C(=O)N[C@@H](C(=O)N[C@@H]2C(=O)N3[C@@H]2SC(C)(C)[C@@H]3C(=O)O)c2ccccc2)C(=O)C1=O [PIPERACILLIN] | 4 (≈ 7.73 µM) | 256 | 1 (≈ 1.93 µM) | 175 | 40 | –
C[C@]1(Cn2ccnn2)[C@H](C(=O)O)N2C(=O)C[C@H]2S1(=O)=O [TAZOBACTAM] | – | – | – | – | – | IC50 [8]: 6.5 µM
CC1(C)S[C@@H]2[C@H](NC(=O)[C@H](C(=O)O)c3ccsc3)C(=O)N2[C@H]1C(=O)O [TICARCILLIN] | > 256 | > 256 | 4 (≈ 10.4 µM) | 250 | 15 | MIC (Pseudomonas fluorescens [5]): > 256 µg/mL; MIC (Escherichia coli [6]): 128 µg/mL; MIC (Escherichia coli [7]): 4 µg/mL
B1 | – | – | – | – | – | kcat/Km [10]: 500000 M⁻¹ s⁻¹; kcat/Km [11]: 660000 M⁻¹ s⁻¹; kcat/Km [12]: 60000 M⁻¹ s⁻¹; kcat/Km [13]: 160000 M⁻¹ s⁻¹; kcat/Km [14]: 210000 M⁻¹ s⁻¹; kcat/Km [15]: 9000 M⁻¹ s⁻¹; kcat/Km [16]: < 9000 M⁻¹ s⁻¹; kcat/Km [17]: 1000 M⁻¹ s⁻¹; kcat/Km [18]: 1000 M⁻¹ s⁻¹; kcat/Km [19]: 170000 M⁻¹ s⁻¹; kcat/Km [20]: 80000 M⁻¹ s⁻¹; kcat/Km [21]: 200000 M⁻¹ s⁻¹; kcat/Km [22]: < 35000 M⁻¹ s⁻¹; kcat/Km [23]: 100000 M⁻¹ s⁻¹; kcat/Km [24]: 220000 M⁻¹ s⁻¹
